Reference: article PMC3859345 (Science translational medicine, 2013)
Entries after “also recorded” stand apart in the source; their conditions may differ. Where no end group is shown, it is not given here. The star is where a group is joined. FITC = O=C1OC2(c3ccc(O)cc3Oc3cc(O)ccc32)c2ccc(NC(=S)*)cc21; Ahx = NCCCCCC(=O)O

Tests used:
[1] = Fluorescence emission spectra; format: physicochemical; conditions: 100 μM in PBS, 471 nm excitation
[2] = system: H460, FLO1, OE33, and OE19 adenocarcinoma cells; assay: Confocal fluorescence microscopy, control peptides; format: binding, human; conditions: compared with ASY*-FITC
adenocarcinoma cells = assay: Flow cytometry, adenocarcinoma cells; format: binding, human; conditions: for mean intensity of controls lower than that for ASY*-FITC: flow cytometry, relative to ASY*-FITC
In short: (§1)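 Adenocarcinoma and non-neoplastic Q-hTERT cells, grown as adherent monolayers at 37°C, 5% CO2, incubated with FITC-labelled peptide, with FITC-labelled control peptides (including a scrambled sequence), or left unstained. Mean fluorescence intensity measured by flow cytometry.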

Q-hTERT cells [3] = assay: Flow cytometry, Q-hTERT cells; format: binding, human
In short: as §1

[4] = system: OE19 adenocarcinoma cells; assay: Confocal fluorescence microscopy, OE19; format: binding, human
In short: (§2)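 Adherent OE19 and OE33 esophageal carcinoma monolayers maintained at 37°C, 5% CO2 in RPMI-1640 with 10% FBS, penicillin/streptomycin and 5 μg/ml plasmocin. FITC-labelled peptide binding to the plasma membrane examined by confocal fluorescence microscopy.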

[5] = system: Barrett's neoplasia (HGD/EAC); assay: Confocal endomicroscopy in vivo after topical peptide administration; set-up: species or system human
[6] = Stability testing of lyophilized powder; format: physicochemical; conditions: −20°C
In short: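 GMP-synthesized FITC-peptide aliquoted into amber vials crimp-sealed with septa and stored at −20°C. Monitored by appearance (colour), HPLC and mass spectrometry over 3 years.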

human subjects [7] = assay: Peptide safety in humans
H460 cells [8] = assay: Binding affinity; set-up: species or system human; conditions: read-out: apparent dissociation constant (kd); ASY*-FITC to H460 cells; averages from 3 independent experiments; least squares fit
In short: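 Human H460 lung adenocarcinoma cells were grown as adherent monolayers in DMEM with 10% FBS and 100 U/ml penicillin/streptomycin at 37°C, 5% CO2. They were incubated with FITC-labeled test peptide, and the apparent dissociation constant was derived from cell-bound fluorescence. Values are averages of 3 independent experiments.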

[9] = system: H460 adenocarcinoma cells; assay: Confocal fluorescence microscopy, H460; format: binding, human
In short: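 Adherent H460 cultures (DMEM, 10% FBS, P/S, 37°C, 5% CO2) were incubated with FITC-labeled test peptide and examined by confocal fluorescence microscopy for plasma-membrane labeling. Non-neoplastic Q-hTERT Barrett's cells, grown in keratinocyte serum-free medium with 50 μg/ml bovine pituitary extract and 0.005 μg/ml EGF, were the control line.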

[10] = system: human esophageal mucosa (squamous, BE, HGD, EAC); assay: Ex vivo fluorescence stereomicroscopy of resected esophageal specimens; format: binding; conditions: 1 mm^2 regions, 12 EMR specimens
human subjects [11] = conditions: in vivo
[12] = system: FLO1 adenocarcinoma cells; assay: Confocal fluorescence microscopy, FLO1; format: binding, human
In short: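 FLO1 esophageal adenocarcinoma cells cultured as adherent monolayers in DMEM with 10% FBS, penicillin/streptomycin and 5 μg/ml plasmocin at 37°C, 5% CO2. Plasma-membrane binding of FITC-labelled peptide assessed by confocal fluorescence microscopy.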

Q-hTERT cells [13] = assay: Confocal fluorescence microscopy, Q-hTERT; format: binding, human; conditions: Q-hTERT BE cells
In short: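 Non-neoplastic Q-hTERT Barrett's cells kept in keratinocyte serum-free medium with 50 μg/ml bovine pituitary extract, 0.005 μg/ml recombinant human EGF and penicillin/streptomycin, as adherent monolayers at 37°C, 5% CO2. Binding of FITC-labelled peptide checked by confocal fluorescence microscopy.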

[14] = system: OE33 adenocarcinoma cells; assay: Confocal fluorescence microscopy, OE33; format: binding, human
In short: as §2

H460 cells [15] = assay: Binding kinetics; set-up: species or system human; conditions: ASY*-FITC to H460 cells; least squares fit
In short: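 H460 lung adenocarcinoma cells grown as adherent monolayers in DMEM with 10% FBS and 100 U/ml penicillin/streptomycin at 37°C, 5% CO2. Association time constant k determined for FITC-labelled peptide binding to these cells.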

[16] = system: human H460 adenocarcinoma cells; assay: Phage display biopanning, phage count / pfu binding to H460 cells; conditions: pfu counts
H460 cells [17] = assay: Competitive binding with ASY*-FITC on H460 cells; set-up: species or system human; conditions: unlabeled competitor 100 to 1000 μM (GGG* control at concentrations up to 1000 μM, P>0.05, unpaired t-test)
ovarian cancer = conditions: topical administration, mouse model of ovarian cancer; cited from earlier work

Molecule `O=C1OC2(c3ccc(O)cc3Oc3cc(O)ccc32)c2ccc(N=C=S)cc21` [FITC, reference compound] has a peak emission [1] of 519 nm.

With AADYYSN-GGGSK-FITC the “fluorescence signal of control peptides” value [2] was “Significantly less signal”, the “mean intensity of controls lower than that for ASY*-FITC” value (adenocarcinoma cells) was under 3 fold and the “difference between ASY*-FITC and control peptides on binding to Q-hTERT cells” value (Q-hTERT cells [3]) was “No difference”.

With ASYNYDA [ASY*-FITC] the “binding to plasma membrane (confocal), OE19” value [4] was “binding of ASY*-FITC to the plasma membrane; also recorded: specific binding”, the “greater fluorescence intensity for HGD/EAC (neoplasia) than for BE and squamous” value ([5]; 25 human subjects, topical 5 ml of 100 μM, 5 min incubation) was 3.8 fold and the “in vivo binding, HGD and EAC” value ([5]; HGD and EAC crypts, confocal endomicroscopy) was “specific peptide binding to neoplastic crypts”. The “specificity for HGD/EAC” value ([5]; T/B ratio threshold 4.2, 95% CI: 85%–100%, 25 human subjects) was 97%, the “in vivo binding, squamous epithelium” value ([5]; normal squamous epithelium, confocal endomicroscopy) was “no peptide binding” and the onset of binding ([5]; topical administration) was ~ 5 minutes. The “purity on HPLC at end of stability testing” value ([6]; 36 months, initial 97%) was 95%, the “change in purity on HPLC” value ([6]; over 36 months (97% to 95%)) was ~ 2% and the “mean WBC count ratio by day 5” value (human subjects [7]; 14 out of 21 patients with leukocytosis resolved, SD, P<0.01, Mann Whitney test) was 1.1±0.2. The “mean white blood cell (WBC) count at 24 hours” value (human subjects [7]; 21 patients with EMR, baseline 7.0×10^3, P<0.01, unpaired t-test, transient) was 11.1×10^3, the “safety of topical application (in words)” value (human subjects [7]; BE patients, topical) was “safe and effective” and the “patients with leukocytosis resolved by day 5” value (human subjects [7]; after EMR with peptide, remaining 7 patients after day 5) was 14 out of 21. The urinalyses (human subjects [7]; all 25 patients, baseline and post-procedure) was “within normal limits”, the “relation of adverse events to the peptide” value (human subjects [7]; all adverse events, clinical study) was “unlikely to have been related to the peptide” and the “toxicity attributed to the peptide” value (human subjects [7]; animal and patient studies) was “No toxicity was attributed to the peptide”. The Kd (H460 cells [8]) was 32 nM, the “binding to plasma membrane (confocal), H460” value [9] was “binding of ASY*-FITC to the plasma membrane” and the “mean fluorescence intensities for HGD and EAC versus non-dysplastic BE and squamous” value [10] was “significantly greater than non-dysplastic BE and squamous”. For the same molecule, the “mean post/pre-EMR WBC ratio at 24 hours” value (human subjects [11]) was 1.7±0.4, the “post/pre-EMR WBC ratio without peptide compared with peptide and EMR” value (human subjects [11]) was “not significantly different” and the “binding to plasma membrane (confocal), FLO1” value [12] was “binding of ASY*-FITC to the plasma membrane; also recorded: specific binding”. The “binding to Q-hTERT cells” value (Q-hTERT cells [13]) was “did not bind to Q-hTERT cells”, the “binding to plasma membrane (confocal), OE33” value [14] was “binding of ASY*-FITC to the plasma membrane; also recorded: specific binding” and the “binding on flow cytometry (in words)” value (adenocarcinoma cells; compared with control peptides) was “stronger binding to the adenocarcinoma cells”. For the same molecule, the “difference between ASY*-FITC and control peptides on binding to Q-hTERT cells” value (Q-hTERT cells [3]) was “No difference”, the “apparent association rate constant (k)” value (H460 cells [15]) was 0.2 min⁻¹ and the peak emission [1] was 519 nm.

With ASYNYDA [ASYNYDA phage] the “greater binding for H460 than for Q-hTERT cells” value ([16]; H460 vs Q-hTERT BE cells) was 5.3 fold and the “greater binding for H460 cells in comparison to wild-type (WT)-phage” value ([16]; vs WT-phage (no peptides expressed)) was over 10 fold.

With GGGAGGGAGGGK the “inhibition of ASY*-FITC binding (fluorescence intensity)” value (H460 cells [17]) was “No significant reduction in fluorescence intensity”.

For GGGAGGGAGGGK-FITC, the “fluorescence signal of control peptides” value [2] was “Significantly less signal”, the “mean intensity of controls lower than that for ASY*-FITC” value (adenocarcinoma cells) was under 3 fold and the “difference between ASY*-FITC and control peptides on binding to Q-hTERT cells” value (Q-hTERT cells [3]) was “No difference”.

For MNDPIPQ-GGGSK-FITC, the “fluorescence signal of control peptides” value [2] was “Significantly less signal”, the “mean intensity of controls lower than that for ASY*-FITC” value (adenocarcinoma cells) was under 3 fold and the “difference between ASY*-FITC and control peptides on binding to Q-hTERT cells” value (Q-hTERT cells [3]) was “No difference”.

With {FITC-Ahx}-ASYNYDA the “fluorescence signal of control peptides” value [2] was “Significantly less signal”, the “mean intensity of controls lower than that for ASY*-FITC” value (adenocarcinoma cells) was under 3 fold and the “difference between ASY*-FITC and control peptides on binding to Q-hTERT cells” value (Q-hTERT cells [3]) was “No difference”.

In the case of “γ-glutamyl hydroxymethyl rhodamine green”, the “time to fluorescence activation” value (ovarian cancer) is given as ~ 1 minute.
